Source: ChEMBL document CHEMBL4261585, “Synthesis of 1,2,3-triazole linked 4(3H)-Quinazolinones as potent antibacterial agents against multidrug-resistant Staphylococcus aureus” (Eur J Med Chem, 2018)
≈ marks a conversion by molar mass, not a printed value.

What was measured:
Acinetobacter baumannii [1] = assay: Antibacterial activity against Acinetobacter baumannii BAA-1605 after 16 to 18 hrs in presence of PMBN by CLSI method; assay type: functional
In short: (§1)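 MIC per CLSI broth microdilution with compound combined with a sub-lethal level of polymyxin B nonapeptide. Inoculum is ~10⁶ CFU/mL in cation-supplemented Mueller-Hinton broth. Incubation is 37 °C for 16–18 h. MIC is read as the absence of visible growth. Three independent runs, each in duplicate.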

Acinetobacter baumannii [2] = assay: Antibacterial activity against Acinetobacter baumannii BAA-1605 after 16 to 18 hrs by CLSI method; assay type: functional
In short: (§2)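 Broth microdilution MIC per CLSI. A single colony from Mueller-Hinton agar is grown overnight in cation-supplemented Mueller-Hinton broth (37 °C, shaking, 18–24 h). Incubation is 37 °C for 16–18 h. MIC is the lowest concentration with no visible growth. Three independent runs, each in duplicate.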

Escherichia coli [3] = assay: Antibacterial activity against Escherichia coli ATCC 25922 after 16 to 18 hrs by CLSI method; assay type: functional; in short: as §2
Escherichia coli [4] = assay: Antibacterial activity against Escherichia coli ATCC 25922 after 16 to 18 hrs in presence of PMBN by CLSI method; assay type: functional; in short: as §1
Pseudomonas aeruginosa = assay: Antibacterial activity against Pseudomonas aeruginosa ATCC 27853 after 16 to 18 hrs by CLSI method; assay type: functional; in short: as §2
Klebsiella pneumoniae = assay: Antibacterial activity against Klebsiella pneumoniae ATCC BAA-1705 after 16 to 18 hrs by CLSI method; assay type: functional; in short: as §2
Staphylococcus aureus [5] = assay: Antibacterial activity against methicillin-resistant Staphylococcus aureus NR10129 by CLSI method; assay type: functional
In short: (§3)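 Broth microdilution to CLSI. A single colony from Mueller-Hinton agar is grown overnight in cation-supplemented MHB at 37 °C with shaking, 18–24 h. Levofloxacin is the reference. MIC is the lowest concentration with no visible growth, from three independent runs in duplicate.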

Staphylococcus aureus [6] = assay: Antibacterial activity against Staphylococcus aureus ATCC 29213 after 16 to 18 hrs by CLSI method; assay type: functional; in short: as §2
Staphylococcus aureus [7] = assay: Antibacterial activity against methicillin-resistant Staphylococcus aureus NR10192 by CLSI method; assay type: functional; in short: as §3
Staphylococcus aureus [8] = assay: Antibacterial activity against methicillin-resistant Staphylococcus aureus NR10193 by CLSI method; assay type: functional; in short: as §3
Staphylococcus aureus [9] = assay: Antibacterial activity against methicillin-resistant Staphylococcus aureus NR10191 by CLSI method; assay type: functional; in short: as §3
Staphylococcus aureus [10] = assay: Antibacterial activity against methicillin-resistant Staphylococcus aureus NR119 by CLSI method; assay type: functional; in short: as §3
Staphylococcus aureus [11] = assay: Antibacterial activity against vancomycin-resistant Staphylococcus aureus VRS12 by CLSI method; assay type: functional; in short: as §3
Staphylococcus aureus [12] = assay: Antibacterial activity against methicillin-resistant Staphylococcus aureus NR10194 by CLSI method; assay type: functional; in short: as §3
Staphylococcus aureus [13] = assay: Antibacterial activity against methicillin-sensitive Staphylococcus aureus ATCC 29213 by CLSI method; assay type: functional; in short: as §3
Staphylococcus aureus [14] = assay: Antibacterial activity against vancomycin-resistant Staphylococcus aureus VRS1 by CLSI method; assay type: functional; in short: as §3
Staphylococcus aureus [15] = assay: Antibacterial activity against methicillin-resistant Staphylococcus aureus NR10198 by CLSI method; assay type: functional; in short: as §3
Staphylococcus aureus [16] = assay: Antibacterial activity against vancomycin-resistant Staphylococcus aureus VRS4 by CLSI method; assay type: functional; in short: as §3
Staphylococcus aureus [17] = assay: Antibacterial activity against methicillin-resistant Staphylococcus aureus NR10186 by CLSI method; assay type: functional; in short: as §3
[18] = tested on: Mycobacterium tuberculosis; assay: Antimycobacterial activity against Mycobacterium tuberculosis H37Rv ATCC 27294 after 7 days by pesto blue-dye based broth microdilution assay; assay type: functional; details: H37Rv ATCC 27294, 168 h
In short: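 Broth microdilution in Middlebrook 7H9 with 10% ADC-Tween-80 (0.2% glycerol, 0.05% Tween-80). Compound is added from 10 mg/mL DMSO stocks as two-fold dilutions, 64–0.5 mg/L. Plates are incubated 7 days at 37 °C and read with PrestoBlue resazurin dye. MIC is the lowest concentration inhibiting visible growth, three replicates in duplicate.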

[19] = tested on: Mycolicibacterium fortuitum; assay: Antimycobacterial activity against Mycobacterium fortuitum by pesto blue-dye based broth microdilution assay; assay type: functional
[20] = Selectivity index, ratio of CC50 for African green monkey Vero cells to MIC for Staphylococcus aureus ATCC 29213; assay type: toxicity; details: read-out: Selectivity Index
In short: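 Selectivity index is calculated as the Vero CC50 divided by the MIC against S. aureus ATCC 29213. CC50 comes from a 72 h MTT assay at 100–5 mg/L. MIC comes from CLSI broth microdilution at ~10⁶ CFU/mL, 37 °C, 16–18 h.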

[21] = tested on: Mycobacteroides abscessus; assay: Antimycobacterial activity against Mycobacterium abscessus by pesto blue-dye based broth microdilution assay; assay type: functional
[22] = Cytotoxicity against African green monkey Vero cells after 72 hrs by MTT assay; assay type: cell-based; details: chlorocebus sabaeus
In short: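 Vero cells are seeded at ~10³ per well and held 24 h at 37 °C, 5% CO₂. Compound at 100–5 mg/L is then added for 72 h. MTT is added at […], and formazan is dissolved in DMSO and read at 540 nm. CC50 is the lowest concentration giving 50% loss of viability. Doxorubicin is the positive control. Triplicate experiments.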

Mycobacteroides chelonae = assay: Antimycobacterial activity against Mycobacterium chelonae by pesto blue-dye based broth microdilution assay; assay type: functional

Row | SMILES | MIC (Acinetobacter baumannii [2]) [µg/mL] | MIC (Escherichia coli [3]) [µg/mL] | MIC (Pseudomonas aeruginosa) [µg/mL] | MIC (Klebsiella pneumoniae) [µg/mL] | MIC (Staphylococcus aureus [5]) [µg/mL] | MIC (Staphylococcus aureus [6]) [µg/mL] | MIC (Staphylococcus aureus [7]) [µg/mL] | MIC (Staphylococcus aureus [8]) [µg/mL] | MIC (Staphylococcus aureus [9]) [µg/mL] | MIC (Staphylococcus aureus [10]) [µg/mL] | MIC (Staphylococcus aureus [11]) [µg/mL] | MIC (Staphylococcus aureus [12]) [µg/mL] | MIC (Staphylococcus aureus [13]) [µg/mL] | MIC (Staphylococcus aureus [14]) [µg/mL] | MIC (Staphylococcus aureus [15]) [µg/mL] | MIC (Staphylococcus aureus [16]) [µg/mL] | MIC [18] [µg/mL] | MIC [19] [µg/mL] | MIC [21] [µg/mL] | MIC (Mycobacteroides chelonae) [µg/mL] | other results
1 | CO[C@H]1/C=C/O[C@@]2(C)Oc3c(C)c(O)c4c(O)c(c(/C=N/N5CCN(C)CC5)c(O)c4c3C2=O)NC(=O)/C(C)=C\C=C\[C@H](C)[C@H](O)[C@@H](C)[C@@H](O)[C@@H](C)[C@H](OC(C)=O)[C@@H]1C [RIFAMPIN] | 4 (≈ 4.86 µM) | 4 (≈ 4.86 µM) | – | – | – | – | – | – | – | – | – | – | – | – | – | – | – | – | – | – | MIC (Acinetobacter baumannii [1]): 0.25 µg/mL; MIC (Escherichia coli [4]): 0.125 µg/mL
2 | C[C@H]1COc2c(N3CCN(C)CC3)c(F)cc3c(=O)c(C(=O)O)cn1c23.C[C@H]1COc2c(N3CCN(C)CC3)c(F)cc3c(=O)c(C(=O)O)cn1c23.O [LEVOFLOXACIN] | – | – | 0.5 | 64 | 0.5 | 0.125 | 8 | 32 | 32 | 16 | 32 | 0.5 | 0.5 | 32 | 32 | > 64 | – | – | – | – | MIC (Staphylococcus aureus [17]): 8 µg/mL
3 | N#Cc1ccc(/C=C/c2nc3ccccc3c(=O)n2-c2cccc(OCc3cn(-c4ccc(Cl)cc4)nn3)c2)cc1 | > 64 | > 64 | > 64 | > 64 | – | 0.5 (≈ 0.898 µM) | – | – | – | – | – | – | – | – | – | – | > 64 | > 64 | > 64 | > 64 | selectivity ratio [20]: 40; CC50 at 72 h [22]: 20 µg/mL (≈ 35.9 µM)
4 | Cc1cccc(-n2cc(COc3cccc(-n4c(/C=C/c5ccc(C#N)cc5)nc5ccccc5c4=O)c3)nn2)c1 | > 64 | > 64 | > 64 | > 64 | – | 0.5 (≈ 0.932 µM) | – | – | – | – | – | – | – | – | – | – | > 64 | > 64 | > 64 | > 64 | selectivity ratio [20]: 40; CC50 at 72 h [22]: 20 µg/mL (≈ 37.3 µM)
5 | N#Cc1ccc(/C=C/c2nc3ccccc3c(=O)n2-c2cccc(OCc3cn(-c4cccc(Cl)c4)nn3)c2)cc1 | > 64 | > 64 | > 64 | > 64 | 0.5 (≈ 0.898 µM) | 0.5 (≈ 0.898 µM) | 0.5 (≈ 0.898 µM) | 1 (≈ 1.8 µM) | 1 (≈ 1.8 µM) | 0.5 (≈ 0.898 µM) | 2 (≈ 3.59 µM) | 0.5 (≈ 0.898 µM) | 0.5 (≈ 0.898 µM) | 32 (≈ 57.4 µM) | 0.5 (≈ 0.898 µM) | 0.5 (≈ 0.898 µM) | > 64 | > 64 | > 64 | > 64 | MIC (Acinetobacter baumannii [1]): > 64 µg/mL; selectivity ratio [20]: 80; CC50 at 72 h [22]: 40 µg/mL (≈ 71.8 µM); MIC (Escherichia coli [4]): > 64 µg/mL; MIC (Staphylococcus aureus [17]): 0.5 µg/mL (≈ 0.898 µM)
6 | C[C@@H](O)[C@H]1C(=O)N2C(C(=O)O)=C(S[C@@H]3CN[C@H](C(=O)N(C)C)C3)[C@H](C)[C@H]12 [MEROPENEM] | – | – | – | – | 16 (≈ 41.7 µM) | – | 64 (≈ 167 µM) | > 64 | > 64 | > 64 | > 64 | 4 (≈ 10.4 µM) | 4 (≈ 10.4 µM) | > 64 | > 64 | > 64 | – | – | – | – | MIC (Staphylococcus aureus [17]): 16 µg/mL (≈ 41.7 µM)
7 | CN[C@H](CC(C)C)C(=O)N[C@H]1C(=O)N[C@@H](CC(N)=O)C(=O)N[C@H]2C(=O)N[C@H]3C(=O)N[C@H](C(=O)N[C@H](C(=O)O)c4cc(O)cc(O)c4-c4cc3ccc4O)[C@H](O)c3ccc(c(Cl)c3)Oc3cc2cc(c3O[C@@H]2O[C@H](CO)[C@@H](O)[C@H](O)[C@H]2O[C@H]2C[C@](C)(N)[C@H](O)[C@H](C)O2)Oc2ccc(cc2Cl)[C@H]1O [VANCOMYCIN] | – | – | – | – | – | – | – | – | – | – | > 64 | – | – | > 64 | – | > 64 | – | – | – | – | –
8 | N#Cc1ccc(/C=C/c2nc3ccccc3c(=O)n2-c2cccc(OCc3cn(Cc4ccccc4)nn3)c2)cc1 | > 64 | > 64 | > 64 | > 64 | 2 (≈ 3.73 µM) | 0.5 (≈ 0.932 µM) | 1 (≈ 1.86 µM) | 2 (≈ 3.73 µM) | 1 (≈ 1.86 µM) | 2 (≈ 3.73 µM) | 2 (≈ 3.73 µM) | 1 (≈ 1.86 µM) | 1 (≈ 1.86 µM) | 32 (≈ 59.6 µM) | 2 (≈ 3.73 µM) | 2 (≈ 3.73 µM) | > 64 | > 64 | > 64 | > 64 | MIC (Acinetobacter baumannii [1]): > 64 µg/mL; selectivity ratio [20]: 40; CC50 at 72 h [22]: 20 µg/mL (≈ 37.3 µM); MIC (Escherichia coli [4]): > 64 µg/mL; MIC (Staphylococcus aureus [17]): 2 µg/mL (≈ 3.73 µM)
9 | N#Cc1ccc(/C=C/c2nc3ccccc3c(=O)n2-c2cccc(-n3cc(-c4ccccc4)nn3)c2)cc1 | > 64 | > 64 | > 64 | > 64 | – | > 64 | – | – | – | – | – | – | – | – | – | – | > 64 | > 64 | > 64 | > 64 | –
10 | COc1ccc(-n2cc(COc3cccc(-n4c(/C=C/c5ccc(C#N)cc5)nc5ccccc5c4=O)c3)nn2)cc1 | > 64 | > 64 | > 64 | > 64 | – | 4 (≈ 7.24 µM) | – | – | – | – | – | – | – | – | – | – | > 64 | > 64 | > 64 | > 64 | –
11 | COc1ccc(-n2cc(COc3cccc(-n4c(C)nc5ccccc5c4=O)c3)nn2)cc1 | > 64 | > 64 | > 64 | > 64 | – | > 64 | – | – | – | – | – | – | – | – | – | – | > 64 | > 64 | > 64 | > 64 | –
12 | Cc1cc([N+](=O)[O-])ccc1-n1cc(COc2cccc(-n3c(C)nc4ccccc4c3=O)c2)nn1 | > 64 | > 64 | > 64 | > 64 | – | > 64 | – | – | – | – | – | – | – | – | – | – | 32 (≈ 68.3 µM) | > 64 | > 64 | > 64 | –
